Measured values from ChEMBL document CHEMBL4130628, “Identification and Pharmacological Profile of an Indane Based Series of Ghrelin Receptor Full Agonists” (J Med Chem, 2018).

Target: Voltage-gated inwardly rectifying potassium channel KCNH2 (Homo sapiens, UniProt Q12809)
Test: Inhibition of human ERG expressed in CHO cells
Assay type: cell-based
Conditions: not given
Summary of the method: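 hERG currents recorded from CHO cells expressing hERG.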

Chain of Voltage-gated inwardly rectifying potassium channel KCNH2 (Q12809 whole entry): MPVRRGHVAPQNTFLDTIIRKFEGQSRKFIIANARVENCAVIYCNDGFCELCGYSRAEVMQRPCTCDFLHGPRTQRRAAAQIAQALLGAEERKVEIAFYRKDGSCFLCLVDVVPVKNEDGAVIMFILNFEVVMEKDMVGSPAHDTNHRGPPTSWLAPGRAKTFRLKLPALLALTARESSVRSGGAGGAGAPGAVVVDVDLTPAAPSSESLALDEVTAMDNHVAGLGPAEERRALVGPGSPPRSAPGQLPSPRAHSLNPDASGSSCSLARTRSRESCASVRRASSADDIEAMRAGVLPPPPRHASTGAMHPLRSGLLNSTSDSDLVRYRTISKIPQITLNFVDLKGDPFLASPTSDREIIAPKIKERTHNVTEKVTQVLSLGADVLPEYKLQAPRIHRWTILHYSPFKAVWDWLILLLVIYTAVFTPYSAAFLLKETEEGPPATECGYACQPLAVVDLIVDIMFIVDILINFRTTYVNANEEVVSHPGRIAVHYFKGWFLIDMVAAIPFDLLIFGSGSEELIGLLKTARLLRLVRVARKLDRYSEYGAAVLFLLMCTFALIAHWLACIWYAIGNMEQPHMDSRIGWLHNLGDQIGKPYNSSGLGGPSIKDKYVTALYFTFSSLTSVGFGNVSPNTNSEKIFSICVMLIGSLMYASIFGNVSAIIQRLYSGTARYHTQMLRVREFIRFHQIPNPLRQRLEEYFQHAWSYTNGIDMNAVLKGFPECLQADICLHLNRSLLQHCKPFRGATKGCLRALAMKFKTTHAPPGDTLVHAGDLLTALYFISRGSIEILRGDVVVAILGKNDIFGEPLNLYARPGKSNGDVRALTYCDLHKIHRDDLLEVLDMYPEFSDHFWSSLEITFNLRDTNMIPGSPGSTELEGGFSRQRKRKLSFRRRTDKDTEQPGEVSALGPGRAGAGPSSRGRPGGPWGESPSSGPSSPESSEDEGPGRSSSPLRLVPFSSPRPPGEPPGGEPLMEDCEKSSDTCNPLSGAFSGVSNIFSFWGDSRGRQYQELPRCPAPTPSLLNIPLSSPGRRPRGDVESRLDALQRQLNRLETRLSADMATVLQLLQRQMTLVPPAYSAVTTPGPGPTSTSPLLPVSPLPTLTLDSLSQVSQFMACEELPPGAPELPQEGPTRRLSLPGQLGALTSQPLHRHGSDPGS

Structure (SMILES) | IC50 [µM]
Cc1ccc2[nH]c(C(=O)N[C@H]3Cc4ccccc4[C@H]3NC(=O)CCN(C)C)cc2c1 | 25.1
COCCNCCC(=O)N[C@H]1c2ccccc2C[C@@H]1NC(=O)c1cc2ccccc2n1C | 1.58
Cc1ccc2[nH]c(C(=O)N[C@H]3Cc4ccccc4[C@@H]3NC(=O)CCN(C)C)cc2c1 | 7.94
Cc1ccc2[nH]c(C(=O)N[C@@H]3Cc4ccccc4[C@@H]3NC(=O)CCN(C)C)cc2c1 | 6.31

Target: T1, Growth hormone secretagogue receptor type 1 (Homo sapiens, UniProt Q92847)
T1 sequence (Q92847 whole entry): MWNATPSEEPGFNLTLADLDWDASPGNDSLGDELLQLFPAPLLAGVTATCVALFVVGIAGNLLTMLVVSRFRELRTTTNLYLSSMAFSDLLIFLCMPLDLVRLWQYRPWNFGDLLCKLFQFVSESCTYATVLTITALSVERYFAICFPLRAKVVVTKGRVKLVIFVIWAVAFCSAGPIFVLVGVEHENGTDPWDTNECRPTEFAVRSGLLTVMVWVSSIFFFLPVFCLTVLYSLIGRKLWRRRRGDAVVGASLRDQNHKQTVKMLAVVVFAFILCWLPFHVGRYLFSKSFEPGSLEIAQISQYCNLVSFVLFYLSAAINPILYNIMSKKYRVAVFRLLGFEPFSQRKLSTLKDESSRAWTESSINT
Test: Displacement of human [125I]-ghrelin from GHS-R1a (unknown origin) expressed in HEK293 cell membranes after 1 hr by radioligand binding assay
Conditions: hek293

pIC50 | Structure (SMILES)
< 6 | CN1CCCO[C@@H](C(=O)N[C@H]2c3ccccc3C[C@@H]2NC(=O)c2ccc3c(ccn3C)c2)C1

Same assay, conditions: read-out: IC50

IC50 [µM] | Structure (SMILES)
0.013 | Cn1ccc2c(F)c(C(=O)N[C@H]3Cc4ccccc4[C@@H]3NC(=O)c3cnccc3N)ccc21
0.107 | CN1CCCCC(C(=O)N[C@H]2c3ccccc3C[C@@H]2NC(=O)c2ccc3c(ccn3C)c2)C1 (stereo in doubt; 27)
> 2.9 | CN1CCO[C@@H](C(=O)N[C@H]2c3ccccc3C[C@@H]2NC(=O)c2ccc3c(ccn3C)c2)C1
> 1 | CN1CCCO[C@@H](C(=O)N[C@H]2c3ccccc3C[C@@H]2NC(=O)c2ccc3c(ccn3C)c2)C1
0.035 | Cc1ccc2[nH]c(C(=O)N[C@H]3Cc4ccccc4[C@@H]3NC(=O)c3cnccc3N)cc2c1
0.069 | Cc1ccc2[nH]c(C(=O)N[C@H]3Cc4ccccc4[C@H]3NC(=O)CCN(C)C)cc2c1
0.43 | COCCNCCC(=O)N[C@H]1c2ccccc2C[C@@H]1NC(=O)c1cc2ccccc2n1C
0.049 | Nc1ccncc1C(=O)N[C@H]1c2ccccc2C[C@@H]1NC(=O)c1cc2ccccc2[nH]1
0.016 | Cc1ccc2[nH]c(C(=O)N[C@H]3Cc4ccccc4[C@@H]3NC(=O)CCN(C)C)cc2c1
1.26 | Cc1ccc2[nH]c(C(=O)N[C@@H]3Cc4ccccc4[C@@H]3NC(=O)CCN(C)C)cc2c1

Same assay, conditions: read-out: pIC50 (converted)

IC50 [µM] | Structure (SMILES)
> 3.16 | CN1CCO[C@@H](C(=O)N[C@H]2c3ccccc3C[C@@H]2NC(=O)c2ccc3c(ccn3C)c2)C1

Test system: not listed separately
Test: 1-octanol/aqueous buffer distribution coefficient, log D of compound at pH 7.4
Assay type: physicochemical
Conditions: 1-octanol/aqueous buffer, read-out: logD

logD | Structure (SMILES)
2.9 | Cn1ccc2c(F)c(C(=O)N[C@H]3Cc4ccccc4[C@@H]3NC(=O)c3cnccc3N)ccc21
2.1 | CN1CCCCC(C(=O)N[C@H]2c3ccccc3C[C@@H]2NC(=O)c2ccc3c(ccn3C)c2)C1 (stereo in doubt; 27)
2.4 | CN1CCO[C@@H](C(=O)N[C@H]2c3ccccc3C[C@@H]2NC(=O)c2ccc3c(ccn3C)c2)C1
2.3 | CN1CCCO[C@@H](C(=O)N[C@H]2c3ccccc3C[C@@H]2NC(=O)c2ccc3c(ccn3C)c2)C1
3 | Cc1ccc2[nH]c(C(=O)N[C@H]3Cc4ccccc4[C@@H]3NC(=O)c3cnccc3N)cc2c1
2.4 | Nc1ccncc1C(=O)N[C@H]1c2ccccc2C[C@@H]1NC(=O)c1cc2ccccc2[nH]1

Target: T1, Growth hormone secretagogue receptor type 1
Test: Agonist activity at human GHS receptor assessed as intracellular myo-IP1 secretion after 90 mins by HTRF analysis
Assay type: functional, cell-based
Conditions: read-out: EC50

EC50 [µM] | Structure (SMILES)
0.003 | Cn1ccc2c(F)c(C(=O)N[C@H]3Cc4ccccc4[C@@H]3NC(=O)c3cnccc3N)ccc21
0.036 | CN1CCCCC(C(=O)N[C@H]2c3ccccc3C[C@@H]2NC(=O)c2ccc3c(ccn3C)c2)C1 (stereo in doubt; 27)
0.274 | CN1CCO[C@@H](C(=O)N[C@H]2c3ccccc3C[C@@H]2NC(=O)c2ccc3c(ccn3C)c2)C1
0.262 | CN1CCCO[C@@H](C(=O)N[C@H]2c3ccccc3C[C@@H]2NC(=O)c2ccc3c(ccn3C)c2)C1
0.014 | Cc1ccc2[nH]c(C(=O)N[C@H]3Cc4ccccc4[C@@H]3NC(=O)c3cnccc3N)cc2c1
0.1 | Cc1ccc2[nH]c(C(=O)N[C@H]3Cc4ccccc4[C@H]3NC(=O)CCN(C)C)cc2c1
0.16 | COCCNCCC(=O)N[C@H]1c2ccccc2C[C@@H]1NC(=O)c1cc2ccccc2n1C
0.025 | Nc1ccncc1C(=O)N[C@H]1c2ccccc2C[C@@H]1NC(=O)c1cc2ccccc2[nH]1
0.021 | Cc1ccc2[nH]c(C(=O)N[C@H]3Cc4ccccc4[C@@H]3NC(=O)CCN(C)C)cc2c1
1.5 | Cc1ccc2[nH]c(C(=O)N[C@@H]3Cc4ccccc4[C@@H]3NC(=O)CCN(C)C)cc2c1

Same assay, conditions: read-out: pEC50 (converted)

EC50 [µM] | Structure (SMILES)
0.01 | Cn1ccc2c(F)c(C(=O)N[C@H]3Cc4ccccc4[C@@H]3NC(=O)c3cnccc3N)ccc21
